Measured values as given in ChEMBL document CHEMBL4177769, “Highly Selective and Potent Ectonucleotide Pyrophosphatase-1 (NPP1) Inhibitors Based on Uridine 5'-Pα,α-Dithiophosphate Analogues” (J Med Chem, 2018).
Activity calls are given as the source filed them. The calls are words filed in the database; no cut-off is given here.

Columns and labels:
[1] = biological target: T1, Ectonucleotide pyrophosphatase/phosphodiesterase family member 1 (Homo sapiens) (UniProt P22413); experiment: Inhibition of human NPP1 at 100 uM using pNP-TMP as substrate preincubated for 3 mins followed by substrate addition measured after 15 mins relative to control
T1 sequence (whole entry): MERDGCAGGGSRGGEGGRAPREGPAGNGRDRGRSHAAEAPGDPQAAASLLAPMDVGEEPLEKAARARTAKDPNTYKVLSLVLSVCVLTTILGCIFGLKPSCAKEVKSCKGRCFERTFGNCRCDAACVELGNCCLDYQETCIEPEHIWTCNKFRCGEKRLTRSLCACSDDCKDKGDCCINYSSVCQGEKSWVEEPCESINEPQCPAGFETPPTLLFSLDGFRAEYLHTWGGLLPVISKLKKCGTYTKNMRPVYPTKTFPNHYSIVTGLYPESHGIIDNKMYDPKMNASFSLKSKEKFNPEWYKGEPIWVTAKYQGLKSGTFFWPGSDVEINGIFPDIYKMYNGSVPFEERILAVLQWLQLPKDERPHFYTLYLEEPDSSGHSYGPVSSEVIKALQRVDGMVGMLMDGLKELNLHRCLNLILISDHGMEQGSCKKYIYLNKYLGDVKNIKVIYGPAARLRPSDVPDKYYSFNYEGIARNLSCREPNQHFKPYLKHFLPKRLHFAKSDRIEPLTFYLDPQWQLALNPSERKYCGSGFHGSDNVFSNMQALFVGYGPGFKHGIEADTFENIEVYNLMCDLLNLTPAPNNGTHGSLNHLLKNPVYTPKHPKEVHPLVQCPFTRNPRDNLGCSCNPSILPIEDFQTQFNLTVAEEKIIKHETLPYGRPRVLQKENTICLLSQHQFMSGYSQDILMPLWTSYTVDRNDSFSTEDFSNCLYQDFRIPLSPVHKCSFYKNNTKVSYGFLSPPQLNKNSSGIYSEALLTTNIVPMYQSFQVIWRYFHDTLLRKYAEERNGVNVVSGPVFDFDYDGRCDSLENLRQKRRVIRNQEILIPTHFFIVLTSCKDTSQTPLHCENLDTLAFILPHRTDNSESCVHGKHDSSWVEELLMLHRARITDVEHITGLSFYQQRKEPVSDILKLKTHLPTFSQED
In short: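 Human NPP1 (4−5 μg) or NPP3 (12−14 μg) cell lysate in mM 1 CaCl2, 140 NaCl, 5 KCl, 50 Tris pH 8.5, 37 °C. Compound at 100 μM, 3 min preincubation, 100 μM pNP-TMP substrate. p-Nitrophenol read at 405 nm after 15 min. Blank with enzyme added at end subtracted. Activity without compound taken as 100%. At least two independent experiments in triplicate.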

[2] = biological target: T2, Ectonucleoside triphosphate diphosphohydrolase 1 (Homo sapiens) (UniProt P49961); experiment: Inhibition of human NTPDase1 at 100 uM using ATP as substrate preincubated for 3 mins followed by substrate addition measured after 10 mins by malachite green reagent-based assay
T2 sequence (whole entry): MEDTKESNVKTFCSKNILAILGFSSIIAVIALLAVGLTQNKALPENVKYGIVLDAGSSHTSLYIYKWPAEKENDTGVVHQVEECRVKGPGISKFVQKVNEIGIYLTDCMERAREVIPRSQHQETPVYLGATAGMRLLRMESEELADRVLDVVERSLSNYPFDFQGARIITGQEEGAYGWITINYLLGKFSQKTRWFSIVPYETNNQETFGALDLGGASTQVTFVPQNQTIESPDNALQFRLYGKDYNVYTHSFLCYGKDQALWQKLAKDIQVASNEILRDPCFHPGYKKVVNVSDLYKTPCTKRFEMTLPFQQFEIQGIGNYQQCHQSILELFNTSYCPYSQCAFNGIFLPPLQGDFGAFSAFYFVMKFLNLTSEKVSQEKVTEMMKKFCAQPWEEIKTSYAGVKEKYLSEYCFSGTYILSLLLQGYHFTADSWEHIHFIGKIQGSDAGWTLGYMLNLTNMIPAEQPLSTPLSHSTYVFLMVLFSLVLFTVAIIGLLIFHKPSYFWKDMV
In short: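 Compound at 100 μM, 3 min preincubation, 100 μM ATP, 10 min. Stopped with malachite green; Pi read at 630 nm. Blank with enzyme added after stop subtracted. Activity with ATP alone taken as 100%.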

[3] = biological target: P2Y purinoceptor 2 (Homo sapiens) (UniProt P41231); experiment: Agonist activity at recombinant human P2RY2 expressed in AD293 cells assessed as increase in intracellular calcium levels by Fluo-4/AM dye-based spectrofluorometer; format: functional, cell-based
Sequence of P2Y purinoceptor 2 (Homo sapiens) (P41231 whole entry): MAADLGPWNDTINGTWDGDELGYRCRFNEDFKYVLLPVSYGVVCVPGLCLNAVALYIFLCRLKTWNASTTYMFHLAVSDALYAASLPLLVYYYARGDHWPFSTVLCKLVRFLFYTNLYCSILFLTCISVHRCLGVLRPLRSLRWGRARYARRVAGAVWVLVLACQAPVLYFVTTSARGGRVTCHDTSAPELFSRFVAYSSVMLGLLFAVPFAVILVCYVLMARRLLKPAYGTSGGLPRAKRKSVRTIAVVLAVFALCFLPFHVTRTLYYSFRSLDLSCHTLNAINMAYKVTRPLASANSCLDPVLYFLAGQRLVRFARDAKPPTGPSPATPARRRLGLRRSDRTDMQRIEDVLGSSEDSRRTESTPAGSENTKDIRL
In short: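 Human P2Y2, P2Y4 or P2Y6 receptor stably expressed in AD293 cells. Compound at 100 μM. Agonism read as change in intracellular calcium (Δ[Ca2+]i), with UDP or UTP as control.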

[4] = Drug metabolism at 2 mM at acidic pH after 5 days by 31P NMR method; format: physicochemical; settings: read-out: Drug metabolism
[5] = Drug metabolism at 2 mM at basic pH after 5 days by 31P NMR method; format: physicochemical; settings: read-out: Drug metabolism
[6] = Stability of the compound assessed as air oxidation at room temperature at 1.8 mM after 3 weeks by 31P NMR method; format: physicochemical; settings: 504 h, 1800 µM

O=c1ccn([C@@H]2O[C@H](COP(=S)(S)OP(=O)(O)O)[C@@H](O)[C@H]2O)c(=O)[nH]1 (stereo not given in full)
inhibition [1]: 80 to 100% | inhibition [2]: 15% | Activity [3]: inactive

O=c1ccn([C@@H]2O[C@H](COP(=S)(S)OP(=O)(O)CP(=O)(O)O)[C@@H](O)[C@H]2O)c(=O)[nH]1 (stereo not given in full)
degraded at 120 h, 2000 µM [4]: 2% | inhibition [1]: 80 to 100% | inhibition [2]: 15% | degraded at 120 h, 2000 µM [5]: 8% | Activity [3]: inactive | Stability [6]: Stable

O=c1ccn([C@@H]2O[C@H](COP(=S)(S)OP(=O)(O)OP(=O)(O)O)[C@@H](O)[C@H]2O)c(=O)[nH]1 (stereo not given in full)
degraded at 120 h, 2000 µM [4]: 11% | inhibition [1]: 100% | inhibition [2]: inactive | degraded at 120 h, 2000 µM [5]: 13% | Activity [3]: inactive | Stability [6]: Stable
